Here are results for 2 molecules from ChEMBL document CHEMBL1629705, “PSI-7851, a pronucleotide of beta-D-2'-deoxy-2'-fluoro-2'-C-methyluridine monophosphate, is a potent and pan-genotype inhibitor of hepatitis C virus replication” (Antimicrob Agents Chemother, 2010).

Data set [1] concerns Hepatitis C virus. The data set is described as follows: Antiviral activity against Hepatitis C virus JFH1 assessed as viral RNA level by quantitative real-time PCR. Format: functional, organism-based, Hepacivirus hominis. The note with it: JFH-1.
The nature of data set [2]: Cytotoxicity against human erythroid progenitor cells after 14 to 16 days by colony formation assay. It is filed as cell-based. The essentials: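 Normal human bone marrow erythroid and myeloid progenitors, 2 × 10^4 cells per culture in methylcellulose with rh-SCF 50 ng/ml, rh-IL-3 10 ng/ml, rh-GM-CSF 10 ng/ml and rh-EPO 3 U/ml. Compound up to 50 μM, DMSO control 0.1%, 14–16 days.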

The test system of data set [3] is Hepatitis C virus. The data set is described as follows: Antiviral activity against Hepatitis C virus assessed as inhibition of viral rebound at 1 uM after 3 weeks in presence of G418. Format: functional, organism-based. The note with it: Hepacivirus hominis. The procedure, abridged: (§1)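 ET-lunet replicon cells, 1 × 10^5/well, no G418, with compound at 0.1, 1 or 2 μM (final DMSO 0.5%). Passaged 1:3 or 1:4 every 3–4 days for 3 weeks with fresh compound, then 3 more weeks with 0.25 mg/ml G418 and no inhibitor. HCV RNA by RT-PCR normalized to rRNA (ΔΔCt vs DMSO) at each passage. Crystal violet colony staining at 6 weeks.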

Data set [4] in a line: Cytotoxicity against human HepAD38 cells. Format: cell-based.
Data set [5] can be described thus: Cytotoxicity against human CEM cells assessed as inhibition of mitochondrial DNA synthesis. It is filed as cell-based. The note with it: CEM (CCRF-CEM) cells. The essentials:
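HepG2 or CEM cells incubated 14 days with compound up to 100 μM, ddC as control. Medium and compound replenished on days 7 and 11. Mitochondrial COXII gene and nuclear rDNA measured by multiplex quantitative RT-PCR.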

In data set [6] the test system is Hepatitis C virus. The experiment in a line: Antiviral activity against Hepatitis C virus assessed as clearance of HCV from replicon cells at 2 uM. Format: functional, organism-based. Particulars: Hepacivirus hominis. The procedure, abridged:
as §1

Data set [7] is described as follows: Cytotoxicity against human CEM cells. It is filed as cell-based. Particulars: CEM (CCRF-CEM) cells. The procedure, abridged:
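Cells treated 8 days with compound serially diluted from 100 μM in DMSO-containing medium, gemcitabine (1 μM) or DMSO control. Viability by MTS-type tetrazolium assay, absorbance at 490 nm with medium-only blanks. Value derived by comparison with DMSO control wells.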

In another data set the test system is Hepatitis B virus. The data set is described as follows: Antiviral activity against Hepatitis B virus infected in human HepAD38 cells by quantitative real-time PCR. Format: functional, organism-based.
The target of data set [8] is DNA-directed RNA polymerase II subunit RPB1 (Homo sapiens, UniProt P24928). The experiment in a line: Inhibition of human RNA polymerase 2 assessed as synthesis of RNA products at 1 uM. The essentials:
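In vitro transcription by HeLa nuclear extract from CMV immediate-early promoter DNA. Mix: 400 μM ATP, CTP and UTP, 16 μM GTP, [α-32P]GTP, 3 mM MgCl2, in 20 mM HEPES pH 7.9 buffer with KCl, EDTA, DTT and glycerol. Inhibitor up to 1 mM. 30°C for 60 min. RNA purified, run on 6% sequencing gel and quantified by phosphorimager.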

Data set [9] addresses T1, DNA polymerase alpha catalytic subunit (Homo sapiens, UniProt P09884).
T1 sequence (P09884 whole entry): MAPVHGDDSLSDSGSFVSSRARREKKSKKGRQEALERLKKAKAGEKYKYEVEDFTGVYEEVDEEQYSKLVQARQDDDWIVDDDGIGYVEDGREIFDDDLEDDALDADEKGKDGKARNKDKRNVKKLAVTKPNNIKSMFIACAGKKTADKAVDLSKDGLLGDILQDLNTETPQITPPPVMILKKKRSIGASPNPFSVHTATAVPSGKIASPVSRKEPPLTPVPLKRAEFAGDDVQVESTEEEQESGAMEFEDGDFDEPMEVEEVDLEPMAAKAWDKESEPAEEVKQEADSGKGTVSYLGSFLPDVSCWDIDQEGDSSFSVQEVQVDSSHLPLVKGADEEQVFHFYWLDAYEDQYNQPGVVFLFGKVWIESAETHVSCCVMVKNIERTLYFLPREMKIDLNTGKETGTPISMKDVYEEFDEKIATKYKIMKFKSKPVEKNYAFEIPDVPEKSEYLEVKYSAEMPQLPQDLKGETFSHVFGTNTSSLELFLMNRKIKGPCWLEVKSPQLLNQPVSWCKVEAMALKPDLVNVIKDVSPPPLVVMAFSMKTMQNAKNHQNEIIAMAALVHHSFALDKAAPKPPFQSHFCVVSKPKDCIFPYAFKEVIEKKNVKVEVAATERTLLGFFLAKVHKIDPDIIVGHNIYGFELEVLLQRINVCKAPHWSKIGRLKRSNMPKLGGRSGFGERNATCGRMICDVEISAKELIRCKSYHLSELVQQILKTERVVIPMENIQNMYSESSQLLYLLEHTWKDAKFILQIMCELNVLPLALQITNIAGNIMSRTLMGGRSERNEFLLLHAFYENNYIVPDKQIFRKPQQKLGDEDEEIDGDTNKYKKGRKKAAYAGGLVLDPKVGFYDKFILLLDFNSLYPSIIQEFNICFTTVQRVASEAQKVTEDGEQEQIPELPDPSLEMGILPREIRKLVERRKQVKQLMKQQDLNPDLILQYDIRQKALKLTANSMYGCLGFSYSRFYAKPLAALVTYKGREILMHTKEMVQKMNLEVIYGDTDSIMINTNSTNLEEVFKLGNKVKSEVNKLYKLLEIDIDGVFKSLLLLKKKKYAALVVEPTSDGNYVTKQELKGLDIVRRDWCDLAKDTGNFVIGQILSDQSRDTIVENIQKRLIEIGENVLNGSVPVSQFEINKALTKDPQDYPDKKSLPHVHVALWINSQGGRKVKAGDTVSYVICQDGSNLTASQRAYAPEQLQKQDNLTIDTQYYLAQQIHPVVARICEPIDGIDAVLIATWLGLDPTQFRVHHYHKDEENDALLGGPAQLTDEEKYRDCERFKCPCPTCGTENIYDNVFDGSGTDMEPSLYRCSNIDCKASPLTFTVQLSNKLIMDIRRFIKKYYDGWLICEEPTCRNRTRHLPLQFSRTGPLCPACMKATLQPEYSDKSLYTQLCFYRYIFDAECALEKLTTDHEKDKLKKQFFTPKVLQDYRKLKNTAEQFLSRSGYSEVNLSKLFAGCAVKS
The experiment in a line: Inhibition of human DNA polymerase alpha assessed as incorporation of [alpha-32P]dCTP up to 1mM preincubated for 30 mins by whatman DE81 paper binding assay. The essentials: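 Human DNA polymerase α (20 μg/ml) or γ (50 μg/ml) in 50 mM Tris pH 7.5, 50 mM NaCl, activated calf thymus DNA, 20 μM each dNTP, [α-32P]dCTP, 5 mM MgCl2. Nucleotide inhibitor up to 1 mM. 37°C, quenched with EDTA at 30 min. Product measured by DE81 paper binding; IC50 by nonlinear fit.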

SMILES strings stand for the structures. Calls of active or inactive are those of the source. The calls are words filed in the database; no cut-off is given here.

In the case of `CC(C)OC(=O)[C@H](C)NP(=O)(OC[C@H]1O[C@@H](n2ccc(=O)[nH]c2=O)[C@](C)(F)[C@@H]1O)Oc1ccccc1` (stereo partly specified), the EC50 (usually the midpoint of the concentration-response curve) is 0.18 µM in the data set with Hepatitis C virus [1] and greater than 100 µM with Hepatitis B virus. Also, the EC90 (commonly the point of the concentration-response curve where the effect stands at 90%) with Hepatitis C virus [1] was determined as 0.52 µM. In addition, the 50% cytotoxic concentration (CC50) (as a rule, the concentration giving 50% cytotoxicity) in [2] is greater than 50 µM; in [4], greater than 100 µM. Also, the inhibition result with Hepatitis C virus [3] is “Active”. The CC90 was less than 3 µM in data set [5] and 28.5 µM in [7]. In addition, the result in the data set on Hepatitis C virus [6] was Active.

As to `C[C@@]1(F)[C@H](O)[C@@H](COP(=O)(O)OP(=O)(O)OP(=O)(O)O)O[C@H]1n1ccc(=O)[nH]c1=O` [GS-461203], the inhibition entry in [8] is “Active”. Further, the IC50 (in general, the concentration needed to halve the response being measured) in data set [9] came out at 550 µM.
